Test results taken from ChEMBL document CHEMBL1156144, “Biaryl ethers as novel non-nucleoside reverse transcriptase inhibitors with improved potency against key mutant viruses” (J Med Chem, 2009).
pIC50, pKi: −log10 of the molar value.

How the values were obtained:
[1] = Inhibition of RNA-dependent DNA polymerase activity of wild type HIV reverse transcriptase assessed as BrdU incorporation by standard ECL assay; set-up: species or system Human immunodeficiency virus
In short: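 Purified recombinant wild-type RT polymerase activity was measured using a 500-nt heteropolymeric RNA template and a biotinylated DNA primer. BrdU incorporation was detected with a ruthenylated anti-BrdU antibody by electrochemiluminescence. Ki is the geometric mean of at least two determinations, each within 25% of the mean.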

[2] = tested on: Human immunodeficiency virus; assay: Antiviral activity against wild type HIV H9-3B infected in human MT2 cells assessed as inhibition of viral replication measuring p24 level after 3 days in presence of 10% fetal bovine serum; format: functional; details: Human immunodeficiency virus 1, MT2, Serum; read-out: CIC95
In short: (§1)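 Multiple-cycle spread assay in MT2 cells with wild-type H9IIIB virus. Cells were infected overnight at moi ≈ 0.01 without compound, washed, then cultured 3 days across varying compound concentrations in RPMI 1640 with 10% FBS or 50% NHS. p24 was measured in supernatants. CIC95 is the lowest concentration inhibiting replication ≥95%, as the geometric mean of ≥2 determinations.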

[3] = tested on: Human immunodeficiency virus; assay: Antiviral activity against wild type HIV H9-3B infected in human MT2 cells assessed as inhibition of viral replication measuring p24 level after 3 days in presence of 50% normal human serum; format: functional; details: Human immunodeficiency virus 1, H9-3B, 72 h, read-out: CIC95; in short: as §1
[4] = tested on: Human immunodeficiency virus; assay: Antiviral activity against HIV with reverse transcriptase K103N mutant infected in human MT2 cells assessed as inhibition of viral replication measuring p24 level after 3 days in presence of 10% fetal bovine serum; format: functional; details: Human immunodeficiency virus 1, MT2, Serum, 72 h; read-out: CIC95
In short: (§2)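 Multiple-cycle replication (Spread) assay in MT2 cells with H9IIIB-background mutant virus. Cells were infected overnight at moi ≈ 0.01 without compound, washed, then cultured 3 days across a range of compound concentrations in medium with 10% FBS. p24 was measured in supernatants. CIC95 is the lowest concentration inhibiting replication by ≥95%, reported as the geometric mean of ≥2 determinations.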

[5] = tested on: Human immunodeficiency virus; assay: Antiviral activity against HIV with reverse transcriptase Y181C mutant infected in human MT2 cells assessed as inhibition of viral replication measuring p24 level after 3 days in presence of 10% fetal bovine serum; format: functional; details: Human immunodeficiency virus 1, MT2, Serum, 72 h; read-out: CIC95; in short: as §2
[6] = tested on: Human immunodeficiency virus; assay: Antiviral activity against HIV with reverse transcriptase K103N/Y181C double mutant infected in human MT2 cells assessed as inhibition of viral replication measuring p24 level after 3 days in presence of 10% fetal bovine serum; format: functional; details: Human immunodeficiency virus 1, MT2, Serum, 72 h; read-out: CIC95; in short: as §2
[7] = Clearance in Sprague-Dawley rat at 2 mg/kg, iv; format: ADME, organism-based; set-up: dose 2 mg/kg, route intravenous; details: in vivo
[8] = Volume of distribution in Sprague-Dawley rat at 2 mg/kg, iv; format: ADME, organism-based; set-up: dose 2 mg/kg, route intravenous; details: in vivo
[9] = tested on: Rattus norvegicus; assay: AUC in Sprague-Dawley rat at 10 mg/kg, po; format: ADME, organism-based, Plasma; set-up: dose 10 mg/kg, route oral; details: in vivo
[10] = Half life in Sprague-Dawley rat at 2 mg/kg, iv; format: ADME, organism-based; set-up: dose 2 mg/kg, route intravenous; details: in vivo
[11] = Clearance in Beagle dog at 0.5 mg/kg, iv; format: ADME, organism-based, Canis lupus familiaris; set-up: dose 0.5 mg/kg, route intravenous; details: in vivo
[12] = Volume of distribution in Beagle dog at 0.5 mg/kg, iv; format: ADME, organism-based, Canis lupus familiaris; set-up: dose 0.5 mg/kg, route intravenous; details: in vivo
[13] = tested on: Canis familiaris; assay: AUC in Beagle dog at 1 mg/kg, po; format: ADME, organism-based, Canis lupus familiaris, Plasma; set-up: dose 1 mg/kg, route oral; details: in vivo
[14] = Half life in Beagle dog at 0.5 mg/kg, iv; format: ADME, organism-based, Canis lupus familiaris; set-up: dose 0.5 mg/kg, route intravenous; details: in vivo
[15] = Oral bioavailability in Beagle dog at 1 mg/kg; format: ADME, organism-based, Canis lupus familiaris; details: in vivo
[16] = Clearance in rhesus monkey at 1 mg/kg, iv; format: ADME, organism-based, Macaca mulatta; set-up: dose 1 mg/kg, route intravenous; details: in vivo
[17] = Volume of distribution in rhesus monkey at 1 mg/kg, iv; format: ADME, organism-based, Macaca mulatta; set-up: dose 1 mg/kg, route intravenous; details: in vivo
[18] = tested on: Rhesus monkey; assay: AUC in rhesus monkey at 5 mg/kg, po; format: ADME, organism-based, Macaca mulatta, Plasma; set-up: dose 5 mg/kg, route oral; details: in vivo
[19] = Half life in rhesus monkey at 1 mg/kg, iv; format: ADME, organism-based, Macaca mulatta; set-up: dose 1 mg/kg, route intravenous; details: in vivo
[20] = tested on: Human immunodeficiency virus; assay: Antiviral activity against HIV with reverse transcriptase MDRC4 mutant assessed as inhibition of viral replication; format: functional, organism-based; details: Human immunodeficiency virus 1
[21] = tested on: Human immunodeficiency virus; assay: Antiviral activity against HIV with reverse transcriptase CNDO mutant assessed as inhibition of viral replication; format: functional, organism-based; details: Human immunodeficiency virus 1
[22] = tested on: Human immunodeficiency virus; assay: Antiviral activity against HIV with reverse transcriptase L100I mutant assessed as inhibition of viral replication; format: functional, organism-based; details: Human immunodeficiency virus 1
[23] = tested on: Human immunodeficiency virus; assay: Antiviral activity against HIV with reverse transcriptase K103N mutant assessed as inhibition of viral replication; format: functional, organism-based; details: Human immunodeficiency virus 1
[24] = tested on: Human immunodeficiency virus; assay: Antiviral activity against HIV with reverse transcriptase Y181C mutant assessed as inhibition of viral replication; format: functional, organism-based; details: Human immunodeficiency virus 1
[25] = tested on: Human immunodeficiency virus; assay: Antiviral activity against HIV with reverse transcriptase Y188L mutant assessed as inhibition of viral replication; format: functional, organism-based; details: Human immunodeficiency virus 1
[26] = tested on: Human immunodeficiency virus; assay: Antiviral activity against HIV with reverse transcriptase G190A mutant assessed as inhibition of viral replication; format: functional, organism-based; details: Human immunodeficiency virus 1
[27] = tested on: Human immunodeficiency virus; assay: Antiviral activity against HIV with reverse transcriptase G190S mutant assessed as inhibition of viral replication; format: functional, organism-based; details: Human immunodeficiency virus 1
[28] = tested on: Human immunodeficiency virus; assay: Antiviral activity against HIV with reverse transcriptase L100I/K103N double mutant assessed as inhibition of viral replication; format: functional, organism-based; details: Human immunodeficiency virus 1
[29] = tested on: Human immunodeficiency virus; assay: Antiviral activity against HIV with reverse transcriptase K103N/Y181C double mutant assessed as inhibition of viral replication; format: functional, organism-based; details: Human immunodeficiency virus 1
[30] = tested on: Human immunodeficiency virus; assay: Antiviral activity against HIV with reverse transcriptase K103N/G190A double mutant assessed as inhibition of viral replication; format: functional, organism-based; details: Human immunodeficiency virus 1
[31] = tested on: Human immunodeficiency virus; assay: Antiviral activity against HIV with reverse transcriptase Y181C/G190A double mutant assessed as inhibition of viral replication; format: functional, organism-based; details: Human immunodeficiency virus 1
[32] = tested on: Human immunodeficiency virus; assay: Antiviral activity against HIV with reverse transcriptase K103N/P225H double mutant assessed as inhibition of viral replication; format: functional, organism-based; details: Human immunodeficiency virus 1
[33] = tested on: Human immunodeficiency virus; assay: Antiviral activity against HIV with reverse transcriptase K101E/G190A double mutant assessed as inhibition of viral replication; format: functional, organism-based; details: Human immunodeficiency virus 1
[34] = tested on: Human immunodeficiency virus; assay: Antiviral activity against HIV with reverse transcriptase K101E/Y181C/G190A mutant assessed as inhibition of viral replication; format: functional, organism-based; details: Human immunodeficiency virus 1
[35] = tested on: Human immunodeficiency virus; assay: Antiviral activity against HIV with reverse transcriptase K103N/Y181C/G190A mutant assessed as inhibition of viral replication; format: functional, organism-based; details: Human immunodeficiency virus 1
[36] = tested on: Human immunodeficiency virus; assay: Antiviral activity against HIV with reverse transcriptase V106A/G190A/F227L mutant assessed as inhibition of viral replication; format: functional, organism-based; details: Human immunodeficiency virus 1
[37] = tested on: Human immunodeficiency virus; assay: Antiviral activity against HIV with reverse transcriptase MDRC4 mutant assessed as inhibition of viral replication relative to wild type; format: functional
[38] = tested on: Human immunodeficiency virus; assay: Antiviral activity against HIV with reverse transcriptase CNDO mutant assessed as inhibition of viral replication relative to wild type; format: functional
[39] = tested on: Human immunodeficiency virus; assay: Antiviral activity against HIV with reverse transcriptase L100I mutant assessed as inhibition of viral replication relative to wild type; format: functional
[40] = tested on: Human immunodeficiency virus; assay: Antiviral activity against HIV with reverse transcriptase K103N mutant assessed as inhibition of viral replication relative to wild type; format: functional
[41] = tested on: Human immunodeficiency virus; assay: Antiviral activity against HIV with reverse transcriptase Y181C mutant assessed as inhibition of viral replication relative to wild type; format: functional
[42] = tested on: Human immunodeficiency virus; assay: Antiviral activity against HIV with reverse transcriptase Y188L mutant assessed as inhibition of viral replication relative to wild type; format: functional
[43] = tested on: Human immunodeficiency virus; assay: Antiviral activity against HIV with reverse transcriptase G190A mutant assessed as inhibition of viral replication relative to wild type; format: functional
[44] = tested on: Human immunodeficiency virus; assay: Antiviral activity against HIV with reverse transcriptase G190S mutant assessed as inhibition of viral replication relative to wild type; format: functional
[45] = tested on: Human immunodeficiency virus; assay: Antiviral activity against HIV with reverse transcriptase L100I/K103N double mutant assessed as inhibition of viral replication relative to wild type; format: functional
[46] = tested on: Human immunodeficiency virus; assay: Antiviral activity against HIV with reverse transcriptase K103N/Y181C double mutant assessed as inhibition of viral replication relative to wild type; format: functional
[47] = tested on: Human immunodeficiency virus; assay: Antiviral activity against HIV with reverse transcriptase K103N/G190A double mutant assessed as inhibition of viral replication relative to wild type; format: functional
[48] = tested on: Human immunodeficiency virus; assay: Antiviral activity against HIV with reverse transcriptase Y181C/G190A double mutant assessed as inhibition of viral replication relative to wild type; format: functional
[49] = tested on: Human immunodeficiency virus; assay: Antiviral activity against HIV with reverse transcriptase K103N/P225H double mutant assessed as inhibition of viral replication relative to wild type; format: functional
[50] = tested on: Human immunodeficiency virus; assay: Antiviral activity against HIV with reverse transcriptase K101E/G190A double mutant assessed as inhibition of viral replication relative to wild type; format: functional
[51] = tested on: Human immunodeficiency virus; assay: Antiviral activity against HIV with reverse transcriptase K101E/Y181C/G190A mutant assessed as inhibition of viral replication relative to wild type; format: functional
[52] = tested on: Human immunodeficiency virus; assay: Antiviral activity against HIV with reverse transcriptase K103N/Y181C/G190A mutant assessed as inhibition of viral replication relative to wild type; format: functional
[53] = tested on: Human immunodeficiency virus; assay: Antiviral activity against HIV with reverse transcriptase V106A/G190A/F227L mutant assessed as inhibition of viral replication relative to wild type; format: functional
[54] = Oral bioavailability in rhesus monkey at 5 mg/kg; details: in vivo

N#Cc1cc(Cl)cc(Oc2cc(OCc3n[nH]c4nc(N)ccc34)ccc2Cl)c1
pKi [1]: 9.70
IC95 [2]: 0.005 µM
IC95 [3]: 0.026 µM
IC95 [4]: 0.011 µM
IC95 [5]: 0.027 µM
IC95 [6]: 0.101 µM
clearance [7]: 0.54 L/h/kg
Vd [8]: 2 L/kg
AUC [9]: 23 µM
half-life [10]: 3.5 h
clearance [11]: 0.348 L/h/kg
Vd [12]: 1.7 L/kg
AUC [13]: 31 µM
half-life [14]: 3.9 h
bioavailability [15]: 47%
clearance [16]: 0.96 L/h/kg
Vd [17]: 1.9 L/kg
AUC [18]: 0.3 µM
half-life [19]: 2.1 h
pIC50 [20]: 8.05
pIC50 [21]: 8.85
pIC50 [22]: 8.89
pIC50 [23]: 8.59
pIC50 [24]: 8.32
pIC50 [25]: 6.06
pIC50 [26]: 8.54
pIC50 [27]: 7.91
pIC50 [28]: 7.46
pIC50 [29]: 7.11
pIC50 [30]: 8.14
pIC50 [31]: 7.94
pIC50 [32]: 8.66
pIC50 [33]: 8.16
pIC50 [34]: 7.53
pIC50 [35]: 6.96
pIC50 [36]: < 6.00
fold change (FC) [37]: 6.43
fold change (FC) [38]: 1
fold change (FC) [39]: 0.93
fold change (FC) [40]: 1.86
fold change (FC) [41]: 3.43
fold change (FC) [42]: 629.07
fold change (FC) [43]: 2.07
fold change (FC) [44]: 8.79
fold change (FC) [45]: 24.86
fold change (FC) [46]: 55.5
fold change (FC) [47]: 5.14
fold change (FC) [48]: 8.29
fold change (FC) [49]: 1.57
fold change (FC) [50]: 4.93
fold change (FC) [51]: 21.07
fold change (FC) [52]: 78.93
fold change (FC) [53]: >714
bioavailability [54]: 1%
